Test results: ChEMBL document CHEMBL1629494, “New amino acid esters of salicylanilides active against MDR-TB and other microbes” (Eur J Med Chem, 2010)
In brackets after ≈: the same amount, converted by molar mass.

What was measured:
Type in all cases: functional
Enterococcus sp. [1] = assay: Antibacterial activity against Enterococcus sp. J14365/08 after 48 hrs by broth microdilution method; settings: J14365/08, 48 h
Procedure, shortened: (§1)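 Broth microdilution following […], with twofold compound dilutions in Mueller-Hinton bouillon. Incubated 24 and 48 h at 35 °C in the dark in a humid atmosphere. MIC (IC80) was taken as ≥80% growth reduction versus control, read visually and photometrically.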

Escherichia coli [2] = assay: Antibacterial activity against Escherichia coli CCM 4517 after 24 hrs by broth microdilution method; settings: CCM 4517, 24 h; procedure, shortened: as §1
Escherichia coli [3] = assay: Antibacterial activity against Escherichia coli CCM 4517 after 48 hrs by broth microdilution method; settings: CCM 4517, 48 h; procedure, shortened: as §1
Klebsiella pneumoniae [4] = assay: Antibacterial activity against Klebsiella pneumoniae D11750/08 after 24 hrs by broth microdilution method; settings: D11750/08, 24 h; procedure, shortened: as §1
Klebsiella pneumoniae [5] = assay: Antibacterial activity against Klebsiella pneumoniae D11750/08 after 48 hrs by broth microdilution method; settings: D11750/08, 48 h; procedure, shortened: as §1
Candida albicans [6] = assay: Antifungal activity against Candida albicans ATCC 44859 after 24 hrs by broth microdilution method; settings: ATCC 44859, 24 h
Candida albicans [7] = assay: Antifungal activity against Candida albicans ATCC 44859 after 48 hrs by broth microdilution method; settings: ATCC 44859, 48 h
Candida tropicalis [8] = assay: Antifungal activity against Candida tropicalis 156 after 24 hrs by broth microdilution method; settings: Candida tropicalis, 156, 24 h
Candida tropicalis [9] = assay: Antifungal activity against Candida tropicalis 156 after 48 hrs by broth microdilution method; settings: Candida tropicalis, 156, 48 h
Pichia kudriavzevii [10] = assay: Antifungal activity against Candida krusei E28 after 24 hrs by broth microdilution method; settings: E28, 24 h
Pichia kudriavzevii [11] = assay: Antifungal activity against Candida krusei E28 after 48 hrs by broth microdilution method; settings: E28, 48 h
Nakaseomyces glabratus [12] = assay: Antifungal activity against Candida glabrata 20/I after 24 hrs by broth microdilution method
Nakaseomyces glabratus [13] = assay: Antifungal activity against Candida glabrata 20/I after 48 hrs by broth microdilution method
Trichosporon beigelii [14] = assay: Antifungal activity against Trichosporon beigelii 1188 after 24 hrs by broth microdilution method; settings: Trichosporon beigelii, 1188, 24 h
Trichosporon beigelii [15] = assay: Antifungal activity against Trichosporon beigelii 1188 after 48 hrs by broth microdilution method; settings: Trichosporon beigelii, 1188, 48 h
Aspergillus fumigatus [16] = assay: Antifungal activity against Aspergillus fumigatus 231 after 24 hrs by broth microdilution method; settings: Aspergillus fumigatus, 231, 24 h
Aspergillus fumigatus [17] = assay: Antifungal activity against Aspergillus fumigatus 231 after 48 hrs by broth microdilution method; settings: Aspergillus fumigatus, 231, 48 h
Lichtheimia corymbifera [18] = assay: Antifungal activity against Absidia corymbifera 272 after 24 hrs by broth microdilution method; settings: Lichtheimia corymbifera, 272, 24 h
Lichtheimia corymbifera [19] = assay: Antifungal activity against Absidia corymbifera 272 after 48 hrs by broth microdilution method; settings: Lichtheimia corymbifera, 272, 48 h
[20] = test system: Trichophyton mentagrophytes; assay: Antifungal activity against Trichophyton mentagrophytes after 24 hrs by broth microdilution method
[21] = test system: Trichophyton mentagrophytes; assay: Antifungal activity against Trichophyton mentagrophytes after 48 hrs by broth microdilution method
[22] = test system: Mycobacterium tuberculosis; assay: Antimycobacterial activity against drug-sensitive Mycobacterium tuberculosis
Mycobacterium avium [23] = assay: Antimycobacterial activity against Mycobacterium avium
Mycobacterium kansasii [24] = assay: Antimycobacterial activity against Mycobacterium kansasii
[25] = test system: Mycobacterium tuberculosis; assay: Antimycobacterial activity against Mycobacterium tuberculosis H37Rv 331/88 after 14 days by micromethod; settings: H37Rv 331/88, 336 h
Procedure, shortened: (§2)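 Micromethod in Sula semisynthetic medium, with compounds added as DMSO solutions at 1000, 500, 250, 125, 62, 32, 16, 8, 4, 2, 1, 0.5, 0.25. Inoculum dilutions: H37Rv 10^-3; M. avium 330/88 10^-5; M. kansasii 235/80 10^-4; M. kansasii 6509/96 10^-5. Incubated at 37 °C, read at 14 and 21 days, and at 7 days for M. kansasii. MIC was the lowest concentration inhibiting growth.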

[26] = test system: Mycobacterium tuberculosis; assay: Antimycobacterial activity against Mycobacterium tuberculosis H37Rv 331/88 after 21 days by micromethod; settings: H37Rv 331/88, 504 h; procedure, shortened: as §2
Mycobacterium avium [27] = assay: Antimycobacterial activity against multidrug-resistant Mycobacterium avium 330/88 after 14 days by micromethod; settings: 330/88, 336 h; procedure, shortened: as §2
Mycobacterium avium [28] = assay: Antimycobacterial activity against multidrug-resistant Mycobacterium avium 330/88 after 21 days by micromethod; settings: 330/88, 504 h; procedure, shortened: as §2
Mycobacterium kansasii [29] = assay: Antimycobacterial activity against Mycobacterium kansasii 235/80 after 7 days by micromethod; settings: 235/80, 168 h; procedure, shortened: as §2
Mycobacterium kansasii [30] = assay: Antimycobacterial activity against Mycobacterium kansasii 235/80 after 14 days by micromethod; settings: 235/80, 336 h; procedure, shortened: as §2
Mycobacterium kansasii [31] = assay: Antimycobacterial activity against Mycobacterium kansasii 235/80 after 21 days by micromethod; settings: 235/80, 504 h; procedure, shortened: as §2
Mycobacterium kansasii [32] = assay: Antimycobacterial activity against Mycobacterium kansasii 6509/96 after 7 days by micromethod; settings: 6509/96, 168 h; procedure, shortened: as §2
Mycobacterium kansasii [33] = assay: Antimycobacterial activity against Mycobacterium kansasii 6509/96 after 14 days by micromethod; settings: 6509/96, 336 h; procedure, shortened: as §2
Mycobacterium kansasii [34] = assay: Antimycobacterial activity against Mycobacterium kansasii 6509/96 after 21 days by micromethod; settings: 6509/96, 504 h; procedure, shortened: as §2
Staphylococcus aureus [35] = assay: Antibacterial activity against Staphylococcus aureus CCM 4516/08 after 24 hrs by broth microdilution method; settings: CCM 4516/08, 24 h; procedure, shortened: as §1
Staphylococcus aureus [36] = assay: Antibacterial activity against Staphylococcus aureus CCM 4516/08 after 48 hrs by broth microdilution method; settings: CCM 4516/08, 48 h; procedure, shortened: as §1
Staphylococcus aureus [37] = assay: Antibacterial activity against methicillin-resistant Staphylococcus aureus H5996/08 after 24 hrs by broth microdilution method; settings: H5996/08, 24 h; procedure, shortened: as §1
Staphylococcus aureus [38] = assay: Antibacterial activity against methicillin-resistant Staphylococcus aureus H5996/08 after 48 hrs by broth microdilution method; settings: H5996/08, 48 h; procedure, shortened: as §1
[39] = test system: Staphylococcus epidermidis; assay: Antibacterial activity against Staphylococcus epidermidis H6966/08 after 24 hrs by broth microdilution method; settings: H6966/08, 24 h; procedure, shortened: as §1
[40] = test system: Staphylococcus epidermidis; assay: Antibacterial activity against Staphylococcus epidermidis H6966/08 after 48 hrs by broth microdilution method; settings: H6966/08, 48 h; procedure, shortened: as §1
Enterococcus sp. [41] = assay: Antibacterial activity against Enterococcus sp. J14365/08 after 24 hrs by broth microdilution method; settings: J14365/08, 24 h; procedure, shortened: as §1

## CC(=O)N[C@@H](Cc1ccccc1)C(=O)Oc1cc(Cl)ccc1C(=O)Nc1ccc(Cl)cc1
Enterococcus sp. [1]
  MIC: > 125 µM
Escherichia coli [2]
  MIC: 31.2 µM (≈ 14.7 µg/mL)
Escherichia coli [3]
  MIC: > 125 µM
Klebsiella pneumoniae [4]
  MIC: 62.5 µM (≈ 29.5 µg/mL)
Klebsiella pneumoniae [5]
  MIC: 125 µM (≈ 58.9 µg/mL)
Candida albicans [6]
  MIC: 31.2 µM (≈ 14.7 µg/mL)
Candida albicans [7]
  MIC: > 125 µM
Candida tropicalis [8]
  MIC: > 125 µM
Candida tropicalis [9]
  MIC: > 125 µM
Pichia kudriavzevii [10]
  MIC: 31.2 µM (≈ 14.7 µg/mL)
Pichia kudriavzevii [11]
  MIC: > 125 µM
Nakaseomyces glabratus [12]
  MIC: > 125 µM
Nakaseomyces glabratus [13]
  MIC: > 125 µM
Trichosporon beigelii [14]
  MIC: 15.6 µM (≈ 7.36 µg/mL)
Trichosporon beigelii [15]
  MIC: 62.5 µM (≈ 29.5 µg/mL)
Aspergillus fumigatus [16]
  MIC: > 125 µM
Aspergillus fumigatus [17]
  MIC: > 125 µM
Lichtheimia corymbifera [18]
  MIC: 7.81 µM (≈ 3.68 µg/mL)
Lichtheimia corymbifera [19]
  MIC: 7.81 µM (≈ 3.68 µg/mL)
[20]
  MIC: 15.6 µM (≈ 7.36 µg/mL)
[21]
  MIC: 31.2 µM (≈ 14.7 µg/mL)
[22]
  MIC: 1 µM (≈ 0.471 µg/mL)
Mycobacterium avium [23]
  MIC: 1 µM (≈ 0.471 µg/mL)
Mycobacterium kansasii [24]
  MIC: 1 µM (≈ 0.471 µg/mL)
[25]
  MIC: 4 µM (≈ 1.89 µg/mL)
[26]
  MIC: 4 µM (≈ 1.89 µg/mL)
Mycobacterium avium [27]
  MIC: 8 µM (≈ 3.77 µg/mL)
Mycobacterium avium [28]
  MIC: 16 µM (≈ 7.54 µg/mL)
Mycobacterium kansasii [29]
  MIC: 4 µM (≈ 1.89 µg/mL)
Mycobacterium kansasii [30]
  MIC: 4 µM (≈ 1.89 µg/mL)
Mycobacterium kansasii [31]
  MIC: 4 µM (≈ 1.89 µg/mL)
Mycobacterium kansasii [32]
  MIC: 4 µM (≈ 1.89 µg/mL)
Mycobacterium kansasii [33]
  MIC: 8 µM (≈ 3.77 µg/mL)
Mycobacterium kansasii [34]
  MIC: 16 µM (≈ 7.54 µg/mL)
Staphylococcus aureus [35]
  MIC: 1.95 µM (≈ 0.919 µg/mL)
Staphylococcus aureus [36]
  MIC: 15.6 µM (≈ 7.36 µg/mL)
Staphylococcus aureus [37]
  MIC: 1.95 µM (≈ 0.919 µg/mL)
Staphylococcus aureus [38]
  MIC: 31.2 µM (≈ 14.7 µg/mL)
[39]
  MIC: 1.95 µM (≈ 0.919 µg/mL)
[40]
  MIC: 31.2 µM (≈ 14.7 µg/mL)
Enterococcus sp. [41]
  MIC: 3.9 µM (≈ 1.84 µg/mL)
